Measured values taken from ChEMBL document CHEMBL1629456, “ApoA-I mimetic peptides promote pre-β HDL formation in vivo causing remodeling of HDL and triglyceride accumulation at higher dose” (Bioorg Med Chem, 2010).
*1 amine or outer side, *2 acyl side, *3 side chain or, on linkers, in order; H or OH if unused. Where a SMILES comes first, the peptide text is derived from it. [ ]: non-standard residue; d: D form. Ala(5-hexenyl) = C=CCCCCC[C@H](N)C(=O)O; X1 = CCCCCCC[C@H](N[*:1])C(=O)[*:2]

Tests used:
Plasma = assay: Induction of pre-beta HDL formation in human plasma after 2 hrs by ELISA; format: functional, cell-free
In short: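 Increasing peptide concentrations were incubated with normal human plasma at 37 °C for 2 h. Pre-β HDL was quantified by a commercial human pre-β HDL ELISA.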

[1] = target: Phospholipid-transporting ATPase ABCA1 (Mus musculus, UniProt P41233); assay: Induction of ABCA1-mediated [3H]cholesterol efflux in mouse RAW 264.7 macrophages after 24 hrs
Phospholipid-transporting ATPase ABCA1, sequence (P41233 whole entry): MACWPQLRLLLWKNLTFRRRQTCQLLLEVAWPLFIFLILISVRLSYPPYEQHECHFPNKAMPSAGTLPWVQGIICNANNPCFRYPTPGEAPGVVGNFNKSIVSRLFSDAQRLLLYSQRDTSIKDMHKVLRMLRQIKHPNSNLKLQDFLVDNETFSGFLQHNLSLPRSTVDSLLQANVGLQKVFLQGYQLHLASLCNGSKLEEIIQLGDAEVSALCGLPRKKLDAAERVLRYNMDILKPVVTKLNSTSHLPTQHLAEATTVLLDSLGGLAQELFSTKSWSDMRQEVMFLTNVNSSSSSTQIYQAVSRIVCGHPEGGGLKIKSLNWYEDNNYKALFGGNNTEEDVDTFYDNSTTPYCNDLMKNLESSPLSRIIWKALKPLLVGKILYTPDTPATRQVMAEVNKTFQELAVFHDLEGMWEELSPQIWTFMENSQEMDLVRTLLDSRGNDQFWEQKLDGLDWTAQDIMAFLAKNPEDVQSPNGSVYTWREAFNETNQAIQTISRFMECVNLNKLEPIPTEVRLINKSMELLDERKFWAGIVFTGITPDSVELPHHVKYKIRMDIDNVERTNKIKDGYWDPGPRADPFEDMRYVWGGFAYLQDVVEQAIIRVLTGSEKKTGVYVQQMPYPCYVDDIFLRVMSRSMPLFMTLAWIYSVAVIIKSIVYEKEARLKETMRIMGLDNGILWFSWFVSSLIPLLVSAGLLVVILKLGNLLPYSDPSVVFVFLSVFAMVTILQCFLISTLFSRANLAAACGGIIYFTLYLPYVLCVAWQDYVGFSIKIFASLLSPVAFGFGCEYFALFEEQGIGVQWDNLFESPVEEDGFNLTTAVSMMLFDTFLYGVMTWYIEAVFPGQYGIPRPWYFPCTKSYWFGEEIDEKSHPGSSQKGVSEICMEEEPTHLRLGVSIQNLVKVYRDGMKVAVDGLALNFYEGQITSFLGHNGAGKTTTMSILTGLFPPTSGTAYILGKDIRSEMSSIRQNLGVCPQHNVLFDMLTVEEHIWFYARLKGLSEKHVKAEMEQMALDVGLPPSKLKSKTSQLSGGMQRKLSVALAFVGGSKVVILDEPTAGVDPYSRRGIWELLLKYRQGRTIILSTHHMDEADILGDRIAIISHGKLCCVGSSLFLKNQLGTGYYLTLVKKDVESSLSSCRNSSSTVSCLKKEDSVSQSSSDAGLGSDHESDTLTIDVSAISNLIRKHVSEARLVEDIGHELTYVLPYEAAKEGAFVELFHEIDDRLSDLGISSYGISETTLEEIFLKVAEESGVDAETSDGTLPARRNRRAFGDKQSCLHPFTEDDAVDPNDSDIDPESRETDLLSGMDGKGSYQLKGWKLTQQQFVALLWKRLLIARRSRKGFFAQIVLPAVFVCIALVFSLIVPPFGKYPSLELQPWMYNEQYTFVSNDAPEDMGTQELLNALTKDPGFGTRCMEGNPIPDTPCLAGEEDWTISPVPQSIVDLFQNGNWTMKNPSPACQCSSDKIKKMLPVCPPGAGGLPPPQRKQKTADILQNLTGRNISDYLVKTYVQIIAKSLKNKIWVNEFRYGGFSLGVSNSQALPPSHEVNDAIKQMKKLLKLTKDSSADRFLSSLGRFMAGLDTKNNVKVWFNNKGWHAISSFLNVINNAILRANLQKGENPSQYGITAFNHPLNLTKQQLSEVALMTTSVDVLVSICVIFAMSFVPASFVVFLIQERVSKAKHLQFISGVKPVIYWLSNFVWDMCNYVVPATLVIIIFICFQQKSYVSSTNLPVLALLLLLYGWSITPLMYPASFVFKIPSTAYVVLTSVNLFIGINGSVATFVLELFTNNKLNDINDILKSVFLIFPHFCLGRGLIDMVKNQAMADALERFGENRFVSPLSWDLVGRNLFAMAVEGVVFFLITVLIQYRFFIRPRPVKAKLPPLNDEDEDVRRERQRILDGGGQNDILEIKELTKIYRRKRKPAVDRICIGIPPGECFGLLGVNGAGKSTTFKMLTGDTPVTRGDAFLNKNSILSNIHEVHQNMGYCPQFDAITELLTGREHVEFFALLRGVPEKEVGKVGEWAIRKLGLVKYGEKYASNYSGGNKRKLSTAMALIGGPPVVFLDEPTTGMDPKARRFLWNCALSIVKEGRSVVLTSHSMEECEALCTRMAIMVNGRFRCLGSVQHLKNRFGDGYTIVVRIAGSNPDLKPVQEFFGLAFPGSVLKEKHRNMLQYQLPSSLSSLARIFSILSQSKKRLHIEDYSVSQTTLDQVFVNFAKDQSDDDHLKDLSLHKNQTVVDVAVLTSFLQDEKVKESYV

EC50 [1] [µM]	SMILES	Activity (Plasma)
> 100	C=CCCCC[C@H](NC(=O)[C@H](CCC(=O)O)NC(=O)[C@H](CC(=O)O)NC(=O)[C@H](CC(C)C)NC(=O)[C@@H](NC(=O)[C@@H]1CCCN1C(C)=O)C(C)C)C(=O)N[C@@H](CCCNC(=N)N)C(=O)N[C@@H](CCC(=O)O)C(=O)N[C@@H](CCCCN)C(=O)N[C@@H](CC(C)C)C(=O)N[C@@H](CC(N)=O)C(=O)N[C@@H](CCC(=O)O)C(=O)N[C@@H](CCC(=O)O)C(=O)N[C@@H](CC(C)C)C(=O)N[C@@H](CCC(=O)O)C(=O)N[C@@H](C)C(=O)N[C@@H](CC(C)C)C(=O)N[C@@H](CCCCN)C(=O)N[C@@H](CCC(N)=O)C(=O)N[C@@H](CCCCN)C(=O)N[C@@H](CC(C)C)C(=O)N[C@@H](CCCCN)C(N)=O	–
> 100	C=CCCCC[C@@H](NC(=O)[C@H](CCC(=O)O)NC(=O)[C@H](CC(=O)O)NC(=O)[C@H](CC(C)C)NC(=O)[C@@H](NC(=O)[C@@H]1CCCN1C(C)=O)C(C)C)C(=O)N[C@@H](CCCN=C(N)N)C(=O)N[C@@H](CCC(=O)O)C(=O)N[C@@H](CCCCN)C(=O)N[C@@H](CC(C)C)C(=O)N[C@@H](CC(N)=O)C(=O)N[C@@H](CCC(=O)O)C(=O)N[C@@H](CCC(=O)O)C(=O)N[C@@H](CC(C)C)C(=O)N[C@@H](CCC(=O)O)C(=O)N[C@@H](C)C(=O)N[C@@H](CC(C)C)C(=O)N[C@@H](CCCCN)C(=O)N[C@@H](CCC(N)=O)C(=O)N[C@@H](CCCCN)C(=O)N[C@@H](CC(C)C)C(=O)N[C@@H](CCCCN)C(N)=O	–
> 100	C=CCCCCC[C@H](NC(=O)[C@H](CCC(N)=O)NC(=O)[C@H](CCCCN)NC(=O)[C@H](CC(C)C)NC(=O)[C@H](C)NC(=O)[C@H](CCC(=O)O)NC(=O)[C@H](CC(C)C)NC(=O)[C@H](CCC(=O)O)NC(=O)[C@H](CCC(=O)O)NC(=O)[C@H](CC(N)=O)NC(=O)[C@H](CC(C)C)NC(=O)[C@H](CCCCN)NC(=O)[C@H](CCC(=O)O)NC(=O)[C@H](CCCNC(=N)N)NC(=O)[C@H](Cc1ccccc1)NC(=O)[C@H](CCC(=O)O)NC(=O)[C@H](CC(=O)O)NC(=O)[C@H](CC(C)C)NC(=O)[C@@H](NC(=O)[C@@H]1CCCN1C(C)=O)C(C)C)C(=O)N[C@@H](CC(C)C)C(=O)N[C@@H](CCCCN)C(N)=O	–
1.8	C=CCCCCC[C@H](NC(=O)[C@H](CCC(N)=O)NC(=O)[C@H](CCCCN)NC(=O)[C@H](CC(C)C)NC(=O)[C@H](C)NC(=O)[C@H](CCC(=O)O)NC(=O)[C@H](CC(C)C)NC(=O)[C@H](CCCCCC=C)NC(=O)[C@H](CCC(=O)O)NC(=O)[C@H](CC(N)=O)NC(=O)[C@H](CC(C)C)NC(=O)[C@H](CCCCN)NC(=O)[C@H](CCC(=O)O)NC(=O)[C@H](CCCNC(=N)N)NC(=O)[C@H](CCCCCC=C)NC(=O)[C@H](CCC(=O)O)NC(=O)[C@H](CC(=O)O)NC(=O)[C@H](CC(C)C)NC(=O)[C@@H](NC(=O)[C@@H]1CCCN1C(C)=O)C(C)C)C(=O)N[C@@H](CC(C)C)C(=O)N[C@@H](CCCCN)C(N)=O (Ac-PVLDE[Ala(5-hexenyl)]REKLNE[Ala(5-hexenyl)]LEALKQ[Ala(5-hexenyl)]LK-NH2)	–
> 100	C=CCCCCC[C@@H](NC(=O)[C@H](CCC(=O)O)NC(=O)[C@H](CCC(=O)O)NC(=O)[C@H](CC(N)=O)NC(=O)[C@H](CC(C)C)NC(=O)[C@H](CCCCN)NC(=O)[C@H](CCC(=O)O)NC(=O)[C@H](CCCN=C(N)N)NC(=O)[C@H](Cc1ccccc1)NC(=O)[C@H](CCC(=O)O)NC(=O)[C@H](CC(=O)O)NC(=O)[C@H](CC(C)C)NC(=O)[C@@H](NC(=O)[C@@H]1CCCN1C(C)=O)C(C)C)C(=O)N[C@@H](CCC(=O)O)C(=O)N[C@@H](C)C(=O)N[C@@H](CC(C)C)C(=O)N[C@@H](CCCCN)C(=O)N[C@@H](CCC(N)=O)C(=O)N[C@@H](CCCCN)C(=O)N[C@@H](CC(C)C)C(=O)N[C@@H](CCCCN)C(N)=O	–
> 100	C=CCCCCC[C@@H](NC(=O)[C@H](C)NC(=O)[C@H](CCC(=O)O)NC(=O)[C@H](CC(C)C)NC(=O)[C@H](CCC(=O)O)NC(=O)[C@H](CCC(=O)O)NC(=O)[C@H](CC(N)=O)NC(=O)[C@H](CC(C)C)NC(=O)[C@H](CCCCN)NC(=O)[C@H](CCC(=O)O)NC(=O)[C@H](CCCN=C(N)N)NC(=O)[C@H](Cc1ccccc1)NC(=O)[C@H](CCC(=O)O)NC(=O)[C@H](CC(=O)O)NC(=O)[C@H](CC(C)C)NC(=O)[C@@H](NC(=O)[C@@H]1CCCN1C(C)=O)C(C)C)C(=O)N[C@@H](CCCCN)C(=O)N[C@@H](CCC(N)=O)C(=O)N[C@@H](CCCCN)C(=O)N[C@@H](CC(C)C)C(=O)N[C@@H](CCCCN)C(N)=O	–

The remaining lines, values behind:

SMILES	EC50 [1] [µM]	Activity (Plasma)
CCCCCCC[C@H](NC(=O)[C@H](CCC(=O)O)NC(=O)[C@H](CC(N)=O)NC(=O)[C@H](CC(C)C)NC(=O)[C@H](CCCCN)NC(=O)[C@H](CCC(=O)O)NC(=O)[C@H](CCCNC(=N)N)NC(=O)[C@H](Cc1ccccc1)NC(=O)[C@H](CCC(=O)O)NC(=O)[C@H](CC(=O)O)NC(=O)[C@H](CC(C)C)NC(=O)[C@@H](NC(=O)[C@@H]1CCCN1C(C)=O)C(C)C)C(=O)N[C@@H](CC(C)C)C(=O)N[C@@H](CCC(=O)O)C(=O)N[C@@H](C)C(=O)N[C@@H](CC(C)C)C(=O)N[C@@H](CCCCN)C(=O)N[C@@H](CCC(N)=O)C(=O)N[C@@H](CCCCN)C(=O)N[C@@H](CC(C)C)C(=O)N[C@@H](CCCCN)C(N)=O (Ac-PVLDEFREKLNE[X1]LEALKQKLK-NH2)	–	Dose-dependent effect
C=CCCCC[C@@H](NC(=O)[C@H](CCC(=O)O)NC(=O)[C@H](CCCNC(=N)N)NC(=O)[C@H](Cc1ccccc1)NC(=O)[C@H](CCC(=O)O)NC(=O)[C@H](CC(=O)O)NC(=O)[C@H](CC(C)C)NC(=O)[C@@H](NC(=O)[C@@H]1CCCN1C(C)=O)C(C)C)C(=O)N[C@@H](CC(C)C)C(=O)N[C@@H](CC(N)=O)C(=O)N[C@@H](CCC(=O)O)C(=O)N[C@@H](CCC(=O)O)C(=O)N[C@@H](CC(C)C)C(=O)N[C@@H](CCC(=O)O)C(=O)N[C@@H](C)C(=O)N[C@@H](CC(C)C)C(=O)N[C@@H](CCCCN)C(=O)N[C@@H](CCC(N)=O)C(=O)N[C@@H](CCCCN)C(=O)N[C@@H](CC(C)C)C(=O)N[C@@H](CCCCN)C(N)=O	> 100	–
C=CCCCCC[C@H](NC(=O)[C@H](CCC(=O)O)NC(=O)[C@H](CC(N)=O)NC(=O)[C@H](CC(C)C)NC(=O)[C@H](CCCCN)NC(=O)[C@H](CCC(=O)O)NC(=O)[C@H](CCCN=C(N)N)NC(=O)[C@H](Cc1ccccc1)NC(=O)[C@H](CCC(=O)O)NC(=O)[C@H](CC(=O)O)NC(=O)[C@H](CC(C)C)NC(=O)[C@H](CCCCCC=C)NC(=O)[C@@H]1CCCN1C(C)=O)C(=O)N[C@@H](CC(C)C)C(=O)N[C@@H](CCC(=O)O)C(=O)N[C@@H](C)C(=O)N[C@@H](CC(C)C)C(=O)N[C@@H](CCCCN)C(=O)N[C@@H](CCC(N)=O)C(=O)N[C@@H](CCCCN)C(=O)N[C@@H](CC(C)C)C(=O)N[C@@H](CCCCN)C(N)=O (Ac-P[Ala(5-hexenyl)]LDEFREKLNE[Ala(5-hexenyl)]LEALKQKLK-NH2)	0.4	–
C=CCCCC[C@@H](NC(=O)[C@H](C)NC(=O)[C@H](CCC(=O)O)NC(=O)[C@H](CC(C)C)NC(=O)[C@H](CCC(=O)O)NC(=O)[C@H](CCC(=O)O)NC(=O)[C@H](CC(N)=O)NC(=O)[C@H](CC(C)C)NC(=O)[C@H](CCCCN)NC(=O)[C@H](CCC(=O)O)NC(=O)[C@H](CCCNC(=N)N)NC(=O)[C@H](Cc1ccccc1)NC(=O)[C@H](CCC(=O)O)NC(=O)[C@H](CC(=O)O)NC(=O)[C@H](CC(C)C)NC(=O)[C@@H](NC(=O)[C@@H]1CCCN1C(C)=O)C(C)C)C(=O)N[C@@H](CCCCN)C(=O)N[C@@H](CCC(N)=O)C(=O)N[C@@H](CCCCN)C(=O)N[C@@H](CC(C)C)C(=O)N[C@@H](CCCCN)C(N)=O	> 100	–
